An excerpt weighted towards active compounds, which were near 1.8% of everything screened.
NPY-Y1 PAM-ag = potentiators or agonists of human neuropeptide Y receptor Y1; P25929; NPY-Y1 expressing cells, potentiator/agonist activation; activation, % at 3.6 µM; 220,000 tested, 0.37% active; in the data active = activation above about 33%, passing the limit was not always enough;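 also: cells stimulated with NPY at EC10 then isoproterenol at EC100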
Target sequence (P25929 whole entry, looked up): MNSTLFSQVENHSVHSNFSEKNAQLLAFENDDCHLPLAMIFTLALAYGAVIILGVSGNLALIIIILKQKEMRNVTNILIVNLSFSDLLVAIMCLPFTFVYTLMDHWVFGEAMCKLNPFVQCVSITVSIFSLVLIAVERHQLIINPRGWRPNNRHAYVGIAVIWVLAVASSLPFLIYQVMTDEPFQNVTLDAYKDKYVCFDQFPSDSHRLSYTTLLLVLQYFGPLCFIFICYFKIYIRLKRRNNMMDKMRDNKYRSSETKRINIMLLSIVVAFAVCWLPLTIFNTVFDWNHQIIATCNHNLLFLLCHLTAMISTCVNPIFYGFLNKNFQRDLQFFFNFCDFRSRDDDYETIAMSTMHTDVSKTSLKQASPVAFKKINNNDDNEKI
NPY-Y2 PAM-ag = human NPY-Y2 potentiation or agonism, primary screen; P49146; cells expressing NPY-Y2, potentiator/agonist read-out; activation, % at 3.6 µM; 220,000 tested, 0.45% active; AID 1359; in the data active = activation above about 27%;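 also: cells stimulated with NPY near EC25 plus isoproterenol at EC100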
Target sequence (P49146 whole entry, looked up): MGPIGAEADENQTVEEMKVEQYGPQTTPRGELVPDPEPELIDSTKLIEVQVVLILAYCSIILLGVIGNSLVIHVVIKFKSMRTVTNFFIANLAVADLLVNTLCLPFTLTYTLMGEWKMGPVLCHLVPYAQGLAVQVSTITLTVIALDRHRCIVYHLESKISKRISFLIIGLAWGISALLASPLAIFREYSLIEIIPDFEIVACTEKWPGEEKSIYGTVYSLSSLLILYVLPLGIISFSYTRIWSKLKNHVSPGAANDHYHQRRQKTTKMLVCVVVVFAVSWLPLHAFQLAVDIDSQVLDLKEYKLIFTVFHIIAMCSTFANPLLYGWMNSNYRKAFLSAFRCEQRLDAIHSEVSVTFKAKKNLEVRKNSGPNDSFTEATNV
NPY-Y2 antag = blocks the human neuropeptide Y Y2 receptor; NPY-Y2 expressing cells, antagonist mode; P49146; 140,000 tested, 0.99% active; inhibition, % at 2.7 µM
NPY-Y1 antag = antagonists of human neuropeptide Y receptor Y1 | P25929 | HEK293-CNG Y1 cells, membrane potential fluorescence; NPY at EC95, then isoproterenol | inhibition, % at 3.6 µM | 200,000 tested, 1% active | AID 1040;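 active = inhibition above the campaign mean inhibition of all tested compounds plus 3 SD, cut at about 20% in these data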
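Material: Y1- and CNG-channel-expressing HEK293 cells / Probe or stimulus: NPY 25 nM then isoproterenol 1 µM plus Ro 20-1724 25 µM / Doses: 3.6 µM single dose, DMSO 0.4% / Schedule: compound incubation 1 h at room temperature, readout 45 min post-stimulation / Signal: membrane potential fluorescence / Benchmarks: isoproterenol-only wells as full block versus NPY-plus-isoproterenol wells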
NPY-Y1 ant conf = confirmation of human neuropeptide Y receptor Y1 antagonists | shares compounds with NPY-Y1 antag | HEK293-CNG NPY-Y1, membrane potential fluorescence, cAMP; NPY challenge against isoproterenol-raised cAMP | inhibition, % at 3.6 µM | 1,200 tested, 21% active | AID 1254; in the data active = inhibition above about 20%
NPY-Y2 antag ct = human NPY-Y2 antagonism in NPY-Y1 counter-screen; shares compounds with NPY-Y1 antag; HEK293 NPY-Y2 CNG membrane potential fluorescence; cells given NPY, then isoproterenol; inhibition, % at 3.6 µM; 1,200 tested, 28% active
Each line names hits and unclear results; the compound was inactive in the other large screens (follow-up assays come after a bar, where shown); ! = not confirmed by another sample. Rule as the data show it, unless noted: active = inhibition above about 17%; inactive = the rest.

CCn1cc(C(=O)Nc2ccc(OC)c(S(=O)(=O)N3CCCCC3)c2)c(=O)c2ccc(C)nc21	none
CCc1cccc(CC)c1NC(=O)COC(=O)C1(C)CC1(Cl)Cl (stereo not given)	NPY-Y1 antag 29 (no result: NPY-Y2 antag) | NPY-Y1 ant conf inactive | NPY-Y2 antag ct 18
O=C(Cc1ccccc1)Nc1ccccc1N1CCN(c2ccccc2)CC1	NPY-Y1 antag 22.4 | NPY-Y1 ant conf inactive | NPY-Y2 antag ct inactive
COc1ccc(C(=O)N[C@H](C(=O)OCc2cc(=O)oc3cc(C)ccc23)C(C)C)cc1	none
CCOC(=O)c1c(NC(=O)C2COc3ccccc3O2)sc2c1CCN(Cc1ccccc1)C2 (stereo not given)	NPY-Y1 antag 22.5 | NPY-Y1 ant conf 22.6 | NPY-Y2 antag ct 19.9
CCN(CC)C(=O)CSc1nc2c(sc(=S)n2Cc2ccco2)c(=O)n1-c1ccccc1	NPY-Y1 antag 27 | NPY-Y1 ant conf inactive | NPY-Y2 antag ct inactive
CCOc1ccc(Oc2c(/C=N/NC(N)=O)c(C)nn2-c2ccccc2)cc1	none
CN1C(=O)C2C(c3ccc(N(C)C)cc3)NN(Cc3ccccc3)C2C1=O (stereo not given)	none (no result: NPY-Y2 antag)
COc1cc(C(=O)NCCNC(=O)C2CCCNC2=O)cc(OC)c1OC (stereo not given)	none (no result: NPY-Y2 antag, NPY-Y1 antag)
COc1ccc(NC(=S)N2CCC(C(O)(c3ccccc3)c3ccccc3)CC2)cc1	none
CC(C)c1cc(C(=O)NNC(=S)NCc2ccco2)c(O)c(C(C)C)c1	none
CCCCc1nc2ccccc2c(NC(=O)CNC(C)(C)C)c1CCC	none
COc1ccc(C(=O)C2CCCN(Cc3cccn3-c3ccccn3)C2)c(OC)c1 (stereo not given)	NPY-Y1 antag 27 (no result: NPY-Y2 antag) | NPY-Y1 ant conf 21 | NPY-Y2 antag ct 18
CN(c1cccc(NC(=O)c2ccc(N(C)S(=O)(=O)c3ccccc3)cc2)c1)S(C)(=O)=O	NPY-Y1 antag 41.0 (no result: NPY-Y2 antag) | NPY-Y1 ant conf inactive | NPY-Y2 antag ct inactive
COc1ccc(Oc2cn[nH]c2-c2ccc(O)cc2O)cc1	NPY-Y1 antag 61.4 | NPY-Y1 ant conf 40.2 | NPY-Y2 antag ct inactive
O=C(O)c1cccc(S(=O)(=O)Nc2ccccc2-c2ccccc2)c1	none (no result: NPY-Y2 antag)
COc1ccc(-c2onc(C)c2-c2cnn(-c3ccccc3)c2)c(O)c1C	NPY-Y1 antag 31 (no result: NPY-Y2 antag) | NPY-Y1 ant conf inactive | NPY-Y2 antag ct inactive
CN(CCOC(=O)c1ccccc1)Cc1ccccc1	none
O=C(Cn1cnc2cc([N+](=O)[O-])ccc2c1=O)Nc1ccccc1-c1ccccc1	none (no result: NPY-Y2 antag, NPY-Y1 antag)
COc1cc2cc(C(=O)O)n(C)c2c(OC)c1OC	NPY-Y1 antag 25.3 | NPY-Y1 ant conf inactive | NPY-Y2 antag ct inactive
Cn1nc(C(=O)Nc2cccc(C(F)(F)F)c2)c2ccccc2c1=O	NPY-Y1 antag 29 | NPY-Y1 ant conf inactive | NPY-Y2 antag ct inactive
CN(C[C@H](Cc1ccccc1)N(C[C@H](Cc1ccccc1)N(CCc1cc(C(F)(F)F)cc(C(F)(F)F)c1)N=O)N=O)N=O	NPY-Y1 antag 22 (no result: NPY-Y2 antag) | NPY-Y1 ant conf inactive | NPY-Y2 antag ct inactive
Cn1c(Oc2ccccc2NCc2cc(Br)ccc2O)cc(=O)n(C)c1=O	none
Cc1ccc(C(O)(c2ccccc2)c2ccccc2C(C)N(C)C)c(C)c1 (stereo not given)	NPY-Y1 antag 25.4 | NPY-Y1 ant conf 21.0 | NPY-Y2 antag ct 32.1
Cc1cccc(C(=O)NCCNc2nc3cc(C)c(C)cc3cc2C)c1	NPY-Y1 antag 45 (no result: NPY-Y2 antag) | NPY-Y1 ant conf 29 | NPY-Y2 antag ct 33
CCN(CC)S(=O)(=O)c1cc(NC(=O)COc2ccc(C#N)cc2OC)ccc1C	NPY-Y1 antag 24.5 | NPY-Y1 ant conf inactive | NPY-Y2 antag ct 29.0
Cc1cccc(C)c1OC1(c2ccccc2)OC(=O)c2ccccc21 (stereo not given)	NPY-Y1 antag 22.3 | NPY-Y1 ant conf inactive | NPY-Y2 antag ct inactive
c1ccc(-c2c[n+]3c(n2-c2ccccc2)CCC3)cc1	none (no result: NPY-Y2 antag, NPY-Y1 antag)
Cc1cccc2nc(-c3cccnc3)c(NCCC(C)C)n12	NPY-Y1 antag 21.8 (no result: NPY-Y2 antag) | NPY-Y1 ant conf inactive | NPY-Y2 antag ct inactive
CCNc1nc(NCC)nc(SCCOC(=O)Nc2ccc(Cl)cc2Cl)n1	NPY-Y1 antag 24.0 | NPY-Y1 ant conf inactive | NPY-Y2 antag ct inactive
O=C(Cc1n[nH]c(=O)c2ccccc12)OCC(=O)c1ccc2c(c1)OCCO2	none
CCOc1cc(NC(=S)NCCCN2CCOCC2)c(OCC)cc1NC(=O)c1ccc(C)cc1	none (no result: NPY-Y2 antag)
O=C(N/N=C/c1ccc(Br)s1)c1c[nH]c2ccccc12	NPY-Y1 antag 20 | NPY-Y1 ant conf inactive | NPY-Y2 antag ct inactive
CCc1ccc2nc(NC(=O)CCCc3cccs3)sc2c1	NPY-Y1 antag 24 | NPY-Y1 ant conf inactive | NPY-Y2 antag ct inactive
CCOC(=O)c1c(NC(=O)c2ccco2)n(C2CCCCC2)c2nc3ccccc3nc12	NPY-Y1 antag 25 | NPY-Y1 ant conf inactive | NPY-Y2 antag ct inactive
CC(C)N(Cc1nc(-c2ccccc2)no1)C(=O)c1ccc2c(c1)OCO2	none
O=C(CCN1CCCCCC1)c1ccccc1	none
CCOc1ccccc1CN1CCN(C/C=C/c2ccc(OC)cc2)CC1CCO (stereo not given)	NPY-Y1 antag 25.4 (no result: NPY-Y2 antag) | NPY-Y1 ant conf inactive | NPY-Y2 antag ct inactive
O=c1cc(CN2CCN(c3ccccc3)CC2)c2c(ccc3ccccc32)o1	NPY-Y1 antag 44 | NPY-Y1 ant conf 36 | NPY-Y2 antag ct 57
COc1ccc(C2=NOC(C(=O)NCc3cccs3)C2)cc1OC (stereo not given)	NPY-Y1 antag 23.1 | NPY-Y1 ant conf inactive | NPY-Y2 antag ct inactive
Cc1ccc(OCC(O)Cn2c(=N)n(CCN3CCOCC3)c3ccccc32)cc1 (stereo not given)	none
COc1cccc(N2CCN(Cc3nnnn3C3CCCCC3)CC2)c1	none (no result: NPY-Y2 antag)
Cc1nc2c(C(=O)N3CCN(c4ccccn4)CC3)cnn2c(C)c1Cc1cccc(Cl)c1	NPY-Y1 antag 31 | NPY-Y1 ant conf inactive | NPY-Y2 antag ct inactive
CCNc1nc(NCC)n2c(SCC(=O)c3ccccc3Cl)nnc2n1	none (no result: NPY-Y2 antag)
Cc1cc(C(C)(C)C)oc1C(=O)N(CC(=O)NC1CCCC1)c1ccc(F)cc1	NPY-Y1 antag 27.4 | NPY-Y1 ant conf inactive | NPY-Y2 antag ct inactive
COc1ccc(-n2cc(CNC3CCN(C)CC3)c(-c3cccc(F)c3)n2)cc1	NPY-Y1 antag 21.9 (no result: NPY-Y2 antag) | NPY-Y1 ant conf inactive | NPY-Y2 antag ct 23.8
CC(=O)N(CCC(Cc1ccccc1)c1ccc2c(c1)OCO2)Cc1ccccc1F (stereo not given)	NPY-Y1 antag 20.9 | NPY-Y1 ant conf inactive | NPY-Y2 antag ct inactive
CC(/C=N/n1c(COc2ccccc2)n[nH]c1=S)=C\c1ccccc1	NPY-Y1 antag 31 | NPY-Y1 ant conf inactive | NPY-Y2 antag ct inactive
O=C(CN1C(=O)C2CC=CCC2C1=O)Nc1nnc(SCc2c(Cl)cccc2Cl)s1 (stereo not given)	none
Cc1cc2cc(C)c(NCCNC(=O)c3cccc(F)c3)nc2cc1C	NPY-Y1 antag 40 (no result: NPY-Y2 antag) | NPY-Y1 ant conf 28 | NPY-Y2 antag ct inactive
O=C1CCc2cc(OCCCCc3nnnn3C3CCCCC3)ccc2N1	NPY-Y1 antag 43! | NPY-Y1 ant conf 26 | NPY-Y2 antag ct 46
CCNNC(=O)C(O)(c1cccc(C)c1)c1cccc(C)c1	none
